Laboratory results published in ChEMBL document CHEMBL5696442, “Discovery of type II inhibitors of TGFβ-activated kinase 1 (TAK1) and mitogen-activated protein kinase kinase kinase kinase 2 (MAP4K2)” (J Med Chem, 2015).

What was measured:
Ephrin type-A receptor 2 = Ephrin type-A receptor 2 (Homo sapiens, UniProt P29317); test: Inhibition of EphA2 (unknown origin) ACT labeling site by KiNativ Profiling analysis
[1] = target: DNA-PK/Ku70/Ku85 (Homo sapiens) (UniProt P78527+P12956+P13010); test: Inhibition of DNAPK ATP labeling site harbouring EHPFLVKGGEDLR in human A-375 cells at 5 uM by KiNativ Profiling analysis relative to control; type: cell-based
Summary of the method: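 Live A375 melanoma cells were treated with compound at 0.5 or 5 μM, then lysed. Lysates were labeled with a lysine-reactive ATP or ADP-biotin probe. The read-out was protection of each kinase probe-labeling site from labeling, relative to control.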

[2] = target: T1, Kinase suppressor of Ras 1 (Homo sapiens) (UniProt Q8IVT5); test: Inhibition of KSR1 ACT labeling site harbouring SKNVFYDNGK in human A-375 cells at 5 uM by KiNativ Profiling analysis relative to control; type: cell-based
T1 sequence (whole entry): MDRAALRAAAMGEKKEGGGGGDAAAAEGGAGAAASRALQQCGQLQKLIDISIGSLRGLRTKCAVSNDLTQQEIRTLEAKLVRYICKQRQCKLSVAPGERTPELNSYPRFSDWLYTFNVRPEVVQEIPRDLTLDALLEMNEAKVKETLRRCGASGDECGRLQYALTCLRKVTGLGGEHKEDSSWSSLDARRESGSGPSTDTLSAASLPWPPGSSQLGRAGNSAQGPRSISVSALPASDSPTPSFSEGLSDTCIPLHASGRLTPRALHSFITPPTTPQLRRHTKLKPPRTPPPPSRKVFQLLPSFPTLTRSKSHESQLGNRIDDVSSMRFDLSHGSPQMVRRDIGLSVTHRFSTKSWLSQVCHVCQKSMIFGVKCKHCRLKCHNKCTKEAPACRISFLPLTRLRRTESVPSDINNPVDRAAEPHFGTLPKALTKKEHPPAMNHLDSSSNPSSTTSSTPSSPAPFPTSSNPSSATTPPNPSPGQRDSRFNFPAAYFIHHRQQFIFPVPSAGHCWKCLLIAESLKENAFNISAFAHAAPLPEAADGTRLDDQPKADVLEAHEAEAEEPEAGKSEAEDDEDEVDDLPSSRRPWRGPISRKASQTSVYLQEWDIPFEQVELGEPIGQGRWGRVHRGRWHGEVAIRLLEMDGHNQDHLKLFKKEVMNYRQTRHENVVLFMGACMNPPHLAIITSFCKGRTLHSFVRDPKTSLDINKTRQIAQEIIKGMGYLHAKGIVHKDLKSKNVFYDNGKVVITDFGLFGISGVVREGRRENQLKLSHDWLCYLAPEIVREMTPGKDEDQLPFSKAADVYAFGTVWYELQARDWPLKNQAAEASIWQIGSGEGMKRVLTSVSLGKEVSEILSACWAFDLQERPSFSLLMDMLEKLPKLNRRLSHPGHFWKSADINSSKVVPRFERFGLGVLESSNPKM

[3] = target: Serine/threonine-protein kinase WNK1 (Homo sapiens) (UniProt Q9H4A3); test: Inhibition of Wnk1 ACT labeling site in human A-375 cells at 5 uM by KiNativ Profiling analysis relative to control; type: cell-based
Serine/threonine-protein kinase WNK1 (Homo sapiens), sequence (Q9H4A3 whole entry, looked up): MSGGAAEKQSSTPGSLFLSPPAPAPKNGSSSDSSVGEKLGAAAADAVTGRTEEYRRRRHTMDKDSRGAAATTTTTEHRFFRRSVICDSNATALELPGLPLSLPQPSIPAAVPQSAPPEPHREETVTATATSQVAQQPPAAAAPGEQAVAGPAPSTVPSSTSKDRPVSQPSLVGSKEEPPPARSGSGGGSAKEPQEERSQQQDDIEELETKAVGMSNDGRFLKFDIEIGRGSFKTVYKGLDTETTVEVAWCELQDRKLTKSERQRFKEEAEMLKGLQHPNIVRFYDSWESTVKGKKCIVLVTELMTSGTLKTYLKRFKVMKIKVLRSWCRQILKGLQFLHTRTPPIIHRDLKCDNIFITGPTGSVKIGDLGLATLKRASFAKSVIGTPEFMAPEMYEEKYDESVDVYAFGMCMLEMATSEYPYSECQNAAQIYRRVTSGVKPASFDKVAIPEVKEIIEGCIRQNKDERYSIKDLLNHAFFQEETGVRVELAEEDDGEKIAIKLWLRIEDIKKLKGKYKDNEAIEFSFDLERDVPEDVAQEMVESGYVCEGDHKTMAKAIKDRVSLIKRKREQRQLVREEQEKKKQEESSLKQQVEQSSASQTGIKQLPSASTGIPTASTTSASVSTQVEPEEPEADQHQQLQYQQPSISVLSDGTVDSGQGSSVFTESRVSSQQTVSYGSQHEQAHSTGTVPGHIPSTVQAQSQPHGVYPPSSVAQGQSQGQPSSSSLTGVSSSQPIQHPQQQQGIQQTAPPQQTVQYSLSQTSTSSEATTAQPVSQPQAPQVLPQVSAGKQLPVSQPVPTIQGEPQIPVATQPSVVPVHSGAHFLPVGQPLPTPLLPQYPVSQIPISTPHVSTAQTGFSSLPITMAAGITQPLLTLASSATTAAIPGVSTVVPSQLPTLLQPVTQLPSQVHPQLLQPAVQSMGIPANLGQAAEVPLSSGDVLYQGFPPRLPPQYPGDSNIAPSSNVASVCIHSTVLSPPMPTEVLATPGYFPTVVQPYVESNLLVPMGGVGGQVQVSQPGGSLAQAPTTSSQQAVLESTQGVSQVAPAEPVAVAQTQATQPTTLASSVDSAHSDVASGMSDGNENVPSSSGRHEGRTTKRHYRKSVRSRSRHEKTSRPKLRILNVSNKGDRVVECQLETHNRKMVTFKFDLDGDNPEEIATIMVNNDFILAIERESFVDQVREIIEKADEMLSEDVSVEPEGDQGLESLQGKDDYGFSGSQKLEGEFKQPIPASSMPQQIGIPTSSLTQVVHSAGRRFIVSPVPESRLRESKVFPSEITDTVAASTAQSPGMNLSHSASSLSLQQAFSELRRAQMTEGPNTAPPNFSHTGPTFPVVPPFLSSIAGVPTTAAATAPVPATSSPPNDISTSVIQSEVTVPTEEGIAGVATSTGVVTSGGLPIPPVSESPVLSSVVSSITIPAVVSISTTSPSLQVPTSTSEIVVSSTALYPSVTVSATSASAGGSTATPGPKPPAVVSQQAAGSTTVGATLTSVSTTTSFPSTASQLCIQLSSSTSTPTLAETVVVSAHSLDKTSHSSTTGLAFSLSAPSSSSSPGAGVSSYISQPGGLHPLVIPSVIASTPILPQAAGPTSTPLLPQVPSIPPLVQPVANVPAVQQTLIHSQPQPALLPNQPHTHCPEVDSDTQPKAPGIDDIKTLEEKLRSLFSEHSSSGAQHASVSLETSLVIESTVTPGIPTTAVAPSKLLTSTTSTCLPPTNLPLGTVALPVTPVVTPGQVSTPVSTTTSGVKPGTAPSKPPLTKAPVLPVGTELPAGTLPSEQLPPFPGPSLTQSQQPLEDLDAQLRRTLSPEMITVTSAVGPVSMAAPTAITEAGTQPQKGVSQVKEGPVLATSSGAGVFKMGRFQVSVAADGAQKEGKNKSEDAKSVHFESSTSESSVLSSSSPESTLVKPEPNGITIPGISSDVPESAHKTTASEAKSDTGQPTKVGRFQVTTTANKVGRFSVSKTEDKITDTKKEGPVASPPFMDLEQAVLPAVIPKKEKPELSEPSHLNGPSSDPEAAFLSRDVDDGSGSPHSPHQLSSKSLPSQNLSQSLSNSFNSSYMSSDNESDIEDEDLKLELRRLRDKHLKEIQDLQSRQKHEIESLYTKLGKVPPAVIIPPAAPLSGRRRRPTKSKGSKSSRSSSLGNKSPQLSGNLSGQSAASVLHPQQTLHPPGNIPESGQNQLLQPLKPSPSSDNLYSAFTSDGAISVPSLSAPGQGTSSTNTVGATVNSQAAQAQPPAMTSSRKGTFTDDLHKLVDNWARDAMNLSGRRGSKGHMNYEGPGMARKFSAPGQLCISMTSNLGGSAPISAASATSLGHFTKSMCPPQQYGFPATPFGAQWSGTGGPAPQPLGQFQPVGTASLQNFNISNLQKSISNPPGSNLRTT

[4] = target: T2, Inhibitor of nuclear factor kappa-B kinase subunit alpha (Homo sapiens) (UniProt O15111); test: Inhibition of IKKa Lys2 labeling site in human A-375 cells at 0.5 uM by KiNativ Profiling analysis relative to control; type: cell-based
T2 sequence (whole entry): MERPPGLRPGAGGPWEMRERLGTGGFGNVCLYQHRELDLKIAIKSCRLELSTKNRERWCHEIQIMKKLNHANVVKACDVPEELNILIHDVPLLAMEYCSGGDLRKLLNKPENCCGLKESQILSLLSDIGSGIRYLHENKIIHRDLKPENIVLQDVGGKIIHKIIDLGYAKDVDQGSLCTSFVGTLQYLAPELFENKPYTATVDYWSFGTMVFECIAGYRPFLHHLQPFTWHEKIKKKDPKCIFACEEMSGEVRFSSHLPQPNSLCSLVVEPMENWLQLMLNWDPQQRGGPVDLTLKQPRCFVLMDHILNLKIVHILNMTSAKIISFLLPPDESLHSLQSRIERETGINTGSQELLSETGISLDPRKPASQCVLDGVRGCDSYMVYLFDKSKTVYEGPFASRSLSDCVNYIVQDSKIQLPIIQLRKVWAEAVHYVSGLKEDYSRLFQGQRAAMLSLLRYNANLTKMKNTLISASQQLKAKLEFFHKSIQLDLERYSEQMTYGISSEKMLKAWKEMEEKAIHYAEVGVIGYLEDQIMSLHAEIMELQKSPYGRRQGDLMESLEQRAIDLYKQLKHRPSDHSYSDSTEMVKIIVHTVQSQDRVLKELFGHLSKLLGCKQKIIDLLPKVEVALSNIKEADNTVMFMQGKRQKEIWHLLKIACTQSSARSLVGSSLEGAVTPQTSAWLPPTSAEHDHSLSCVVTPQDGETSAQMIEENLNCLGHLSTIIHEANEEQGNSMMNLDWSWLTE

[5] = target: Serine/threonine-protein kinase MRCK beta (Homo sapiens) (UniProt Q9Y5S2); test: Inhibition of MRCKb in human A-375 cells at 0.5 uM by KiNativ Profiling analysis relative to control; type: cell-based
Serine/threonine-protein kinase MRCK beta (Homo sapiens), sequence (Q9Y5S2 whole entry): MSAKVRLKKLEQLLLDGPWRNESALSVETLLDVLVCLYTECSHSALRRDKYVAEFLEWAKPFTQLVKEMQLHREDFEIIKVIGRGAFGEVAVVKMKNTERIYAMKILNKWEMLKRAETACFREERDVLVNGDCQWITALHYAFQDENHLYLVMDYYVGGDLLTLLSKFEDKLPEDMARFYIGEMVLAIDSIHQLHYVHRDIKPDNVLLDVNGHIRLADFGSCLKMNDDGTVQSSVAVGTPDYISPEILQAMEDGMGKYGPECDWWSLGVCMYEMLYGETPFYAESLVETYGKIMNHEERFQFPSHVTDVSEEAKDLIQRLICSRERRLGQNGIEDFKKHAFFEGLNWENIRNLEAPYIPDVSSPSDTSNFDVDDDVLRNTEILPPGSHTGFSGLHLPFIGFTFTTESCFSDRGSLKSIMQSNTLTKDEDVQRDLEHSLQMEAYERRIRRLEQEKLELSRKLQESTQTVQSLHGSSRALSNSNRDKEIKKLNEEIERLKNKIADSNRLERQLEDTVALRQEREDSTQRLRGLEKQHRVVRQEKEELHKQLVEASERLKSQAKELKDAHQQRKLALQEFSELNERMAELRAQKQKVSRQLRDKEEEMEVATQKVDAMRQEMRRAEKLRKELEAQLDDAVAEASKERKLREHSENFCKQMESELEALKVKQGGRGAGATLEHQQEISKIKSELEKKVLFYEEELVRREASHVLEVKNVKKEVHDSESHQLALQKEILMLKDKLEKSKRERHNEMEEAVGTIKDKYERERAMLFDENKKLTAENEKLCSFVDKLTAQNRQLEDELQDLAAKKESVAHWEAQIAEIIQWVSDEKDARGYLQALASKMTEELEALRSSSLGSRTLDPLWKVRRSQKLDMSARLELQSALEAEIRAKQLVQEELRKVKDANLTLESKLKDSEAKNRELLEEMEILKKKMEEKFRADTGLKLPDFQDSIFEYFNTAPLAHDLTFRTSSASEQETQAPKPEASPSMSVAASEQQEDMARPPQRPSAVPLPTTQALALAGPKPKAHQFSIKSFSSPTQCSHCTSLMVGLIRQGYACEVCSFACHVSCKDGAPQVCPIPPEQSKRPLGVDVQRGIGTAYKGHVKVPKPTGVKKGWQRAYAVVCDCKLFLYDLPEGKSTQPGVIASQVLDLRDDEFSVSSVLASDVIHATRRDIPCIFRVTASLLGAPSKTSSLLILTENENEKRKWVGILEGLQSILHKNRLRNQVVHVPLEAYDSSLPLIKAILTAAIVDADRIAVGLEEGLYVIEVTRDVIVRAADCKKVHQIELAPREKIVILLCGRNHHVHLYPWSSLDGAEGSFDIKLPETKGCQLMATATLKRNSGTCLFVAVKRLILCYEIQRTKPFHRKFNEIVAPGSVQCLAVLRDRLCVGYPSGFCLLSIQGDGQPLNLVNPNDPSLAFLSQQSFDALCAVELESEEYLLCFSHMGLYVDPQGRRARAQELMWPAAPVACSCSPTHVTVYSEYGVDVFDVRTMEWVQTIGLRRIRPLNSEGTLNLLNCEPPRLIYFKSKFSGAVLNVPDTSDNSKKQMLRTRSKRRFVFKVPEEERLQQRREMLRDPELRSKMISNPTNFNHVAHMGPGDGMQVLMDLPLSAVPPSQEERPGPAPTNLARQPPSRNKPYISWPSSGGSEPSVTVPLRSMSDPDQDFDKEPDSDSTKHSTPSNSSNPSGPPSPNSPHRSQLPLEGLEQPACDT

[6] = target: Cyclin-dependent kinase 16 (Homo sapiens) (UniProt Q00536); test: Inhibition of PCTAIRE1 Lys1 labeling site in human A-375 cells at 0.5 uM by KiNativ Profiling analysis relative to control; type: cell-based
[7] = target: T3, Aurora kinase A (Homo sapiens) (UniProt O14965); test: Inhibition of AurA ATP Loop labeling site in human A-375 cells at 0.05 uM by KiNativ Profiling analysis relative to control; type: cell-based
T3 sequence (whole entry): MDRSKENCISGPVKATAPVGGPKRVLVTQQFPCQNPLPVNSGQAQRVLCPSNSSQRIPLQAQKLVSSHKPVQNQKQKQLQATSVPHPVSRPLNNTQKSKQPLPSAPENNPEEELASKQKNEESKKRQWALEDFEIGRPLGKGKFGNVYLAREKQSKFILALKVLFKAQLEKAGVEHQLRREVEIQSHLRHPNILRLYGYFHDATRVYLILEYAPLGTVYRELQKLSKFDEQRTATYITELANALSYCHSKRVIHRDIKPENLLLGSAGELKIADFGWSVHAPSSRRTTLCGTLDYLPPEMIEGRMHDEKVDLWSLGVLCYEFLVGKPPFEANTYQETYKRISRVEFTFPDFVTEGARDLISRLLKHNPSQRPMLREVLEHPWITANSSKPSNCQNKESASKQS

[8] = target: Cyclin-dependent kinase 10 (Homo sapiens) (UniProt Q15131); test: Inhibition of CDK10 Lys2 labeling site in human A-375 cells at 0.05 uM by KiNativ Profiling analysis relative to control; type: cell-based
Cyclin-dependent kinase 10 (Homo sapiens), sequence (Q15131 whole entry, canonical isoform): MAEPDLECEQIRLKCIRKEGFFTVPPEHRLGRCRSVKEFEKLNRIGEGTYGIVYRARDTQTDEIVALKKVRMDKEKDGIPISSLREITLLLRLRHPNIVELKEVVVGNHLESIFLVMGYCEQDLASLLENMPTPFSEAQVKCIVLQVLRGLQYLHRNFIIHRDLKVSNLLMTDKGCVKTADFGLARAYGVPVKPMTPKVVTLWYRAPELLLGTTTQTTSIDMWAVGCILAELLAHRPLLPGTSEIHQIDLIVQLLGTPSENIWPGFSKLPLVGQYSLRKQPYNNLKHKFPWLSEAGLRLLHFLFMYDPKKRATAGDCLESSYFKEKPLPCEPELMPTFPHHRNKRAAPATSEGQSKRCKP

[9] = target: Casein kinase I isoform delta (Homo sapiens) (UniProt P48730); test: Inhibition of CK1delta Lys2 labeling site in human A-375 cells at 0.05 uM by KiNativ Profiling analysis relative to control; type: cell-based
Casein kinase I isoform delta (Homo sapiens), sequence (P48730 whole entry, looked up, canonical isoform): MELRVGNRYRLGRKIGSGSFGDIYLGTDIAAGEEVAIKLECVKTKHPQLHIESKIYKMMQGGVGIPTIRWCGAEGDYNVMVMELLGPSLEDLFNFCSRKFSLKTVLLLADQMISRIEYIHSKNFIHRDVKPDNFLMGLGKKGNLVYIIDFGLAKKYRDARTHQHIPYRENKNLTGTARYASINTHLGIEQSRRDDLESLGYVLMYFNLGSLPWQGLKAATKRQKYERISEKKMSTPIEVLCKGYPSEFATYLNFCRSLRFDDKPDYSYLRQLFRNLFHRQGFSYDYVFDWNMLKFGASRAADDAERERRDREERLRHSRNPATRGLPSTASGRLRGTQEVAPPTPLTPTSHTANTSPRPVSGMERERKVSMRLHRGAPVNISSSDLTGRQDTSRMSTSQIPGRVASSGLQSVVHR

[10] = target: Serine/threonine-protein kinase MRCK beta (Homo sapiens) (UniProt Q9Y5S2); test: Inhibition of MRCKb in human A-375 cells at 0.05 uM by KiNativ Profiling analysis relative to control; type: cell-based

Structure (SMILES) | IC50 (Ephrin type-A receptor 2) [µM] | inhibition [1] [%] | inhibition [2] [%] | inhibition [3] [%] | inhibition [4] [%] | inhibition [5] [%] | inhibition [6] [%] | inhibition [7] [%] | inhibition [8] [%] | inhibition [9] [%] | inhibition [10] [%]
CCN1CCN(Cc2ccc(NC(=O)c3ccc(C)c(/C=C/c4cnc5[nH]ccc5c4OC)c3)cc2C(F)(F)F)CC1 | 0.077 | 15.4 | 12.2 | -4.5 | 13.3 | 7.3 | 30.2 | 14.1 | 30.7 | -9.6 | 12.1
CCN1CCN(Cc2ccc(NC(=O)c3ccc(C)c(Oc4ccnc5[nH]ccc45)c3)cc2C(F)(F)F)CC1 | 0.773 | 12.4 | 32.1 | 14.4 | 33.4 | -3 | 47.7 | 32.5 | 7.8 | -0.7 | -8.8
